The test system of assay [1] is Aspergillus fumigatus. Description: Antifungal activity against Aspergillus fumigatus ATCC 204305. The format is functional, organism-based.
Assay [2] deals with Candida albicans. Description: Antifungal activity against Candida albicans ATCC 90028. The format is functional, organism-based.
Assay [3] relates to Vero. Description: Cytotoxicity against Chlorocebus aethiops (African green monkey) Vero cells after 48 hr by neutral red assay. The format is cell-based, Chlorocebus sabaeus.
Assay [4] relates to Pichia kudriavzevii. Briefly: Antifungal activity against Pichia kudriavzevii ATCC 6258 at 20 ug/ml. The format is functional, organism-based.
Assay [5] relates to Plasmodium falciparum. Description: Antimalarial activity against chloroquine-sensitive Plasmodium falciparum D6 after 72 hr by plasmodial LDH assay. The format is functional, organism-based. The essentials:
(§1)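 Compounds dissolved in DMSO (2 mg/ml stock), serially diluted. Culture at 2% parasitemia and 2% hematocrit in RPMI 1640 with 10% human serum and 60 μg/ml amikacin, under 90% N2/5% O2/5% CO2, 37°C for 72 h. LDH read-out: Malstat reagent 30 min, then NBT/PES 1 h in dark, acetic acid stop, absorbance 650 nm. IC50 from dose–response curves. Chloroquine positive control; 0.25% DMSO vehicle.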

Assay [6] has as its system Plasmodium falciparum. Briefly: Antimalarial activity against chloroquine-resistant Plasmodium falciparum W2 after 72 hr by plasmodial LDH assay. The format is functional, organism-based. The essentials:
as §1

Assay [7] relates to Cryptococcus neoformans. Briefly: Antifungal activity against Cryptococcus neoformans ATCC 90113 at 20 ug/ml. The format is functional, organism-based.
Assay [8] has as its system Nakaseomyces glabratus. Description: Antifungal activity against Candida glabrata ATCC 90030. The format is functional, organism-based.
In assay [9] the test system is Escherichia coli. Briefly: Antibacterial activity against Escherichia coli ATCC 35218. The format is functional, organism-based.
The test system of assay [10] is Leishmania donovani. Description: Antileishmanial activity against promastigote form of Leishmania donovani after 48 hr by alamar blue assay. The format is functional, organism-based. The essentials: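 A 3-day-old promastigote culture grown in RPMI 1640 with 10% FCS at 26°C was diluted to 5 × 10^5/ml. Drug dilutions were made directly in the cell suspension, then incubated 48 h at 26°C. Growth was read by Alamar blue fluorescence (ex 544/em 590 nm). IC50 came from dose–response curves, with pentamidine and amphotericin B as standards.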
In general terms: Resazurin is reduced to fluorescent resorufin, in cell work by metabolically active cells.

The subject of assay [11] is Staphylococcus aureus. Description: Antibacterial activity against methicillin-resistant Staphylococcus aureus ATCC 33591. The format is functional, organism-based.
The subject of assay [12] is Mycobacterium intracellulare. Briefly: Antibacterial activity against Mycobacterium intracellulare ATCC 23068. The format is functional, organism-based.
For assay [13], the system named is Staphylococcus aureus. Briefly: Antibacterial activity against Staphylococcus aureus ATCC 29213 at 20 ug/ml. The format is functional, organism-based.
Assay [14] has as its system Pseudomonas aeruginosa. Briefly: Antibacterial activity against Pseudomonas aeruginosa ATCC 27853. The format is functional, organism-based.
Assay [15] has as its system Staphylococcus aureus. Description: Antibacterial activity against Staphylococcus aureus ATCC 29213. The format is functional, organism-based.
Assay [16] has as its system Cryptococcus neoformans. Description: Antifungal activity against Cryptococcus neoformans ATCC 90113. The format is functional, organism-based.
Assay [17] concerns Staphylococcus aureus. Briefly: Antibacterial activity against methicillin-resistant Staphylococcus aureus ATCC 33591 at 20 ug/ml. The format is functional, organism-based.
In assay [18] the test system is Nakaseomyces glabratus. Description: Antifungal activity against Candida glabrata ATCC 90030 at 20 ug/ml. The format is functional, organism-based.
Assay [19] deals with Pichia kudriavzevii. Briefly: Antifungal activity against Pichia kudriavzevii ATCC 6258. The format is functional, organism-based.
The mark [20] stands for this setting: Plasmodium falciparum, D6, 72 h, read-out: IC50.
Setting [21] is: Plasmodium falciparum, W2, 72 h, read-out: IC50.
Where [22] appears, read: Leishmania donovani, 48 h, read-out: IC50.

≈ marks a conversion by molar mass, not a printed value. Calls of active or inactive are those of the source. No cut-off for these calls is given here.

On to `CCCCC/C=C/c1c(O)cc(CC=C(C)C)c(O)c1CO`, for which the result in [1], in [2], in assay [4], in assay [7], in assay [9] and in assay [12] was inactive. The outcome in assay [13] and in assay [14] was inactive. The IC50 (as a rule, the concentration at which inhibition is half-maximal) in [3] was “Non-toxic”; in assay [5] (setting [20]) it was 3 µg/mL (≈ 9.85 µM); in assay [6] (setting [21]), 2.8 µg/mL (≈ 9.2 µM); in [8], 7.17 µg/mL (≈ 23.6 µM); in [10] (setting [22]), 19 µg/mL (≈ 62.4 µM); in [11], 12 µg/mL (≈ 39.3 µM).

Turning to `CCC/C=C/c1cc2c(C=O)c(O)c(CC=C(C)C)cc2o1`, the result in assay [1], in assay [2], in assay [4], in assay [9], in assay [12] and in [14] was inactive. Further, the IC50 is 7.75 µg/mL (≈ 26 µM) in [15]; “Non-toxic” in [3]; 5.31 µg/mL (≈ 17.8 µM) in assay [16]; 3 µg/mL (≈ 10.1 µM) in [5] (setting [20]); 2.8 µg/mL (≈ 9.38 µM) in [6] (setting [21]); 1.13 µg/mL (≈ 3.79 µM) in assay [8]. Also, in assay [11], it took 5.4 µg/mL (≈ 18.1 µM) to reach half-maximal inhibition (IC50).

`Cc1c(O)cc(O)c2c1COC2=O` [5,7-DIHYDROXY-4-METHYLPHTHALIDE]: the result in assay [1], in assay [17], in assay [2], in assay [4], in assay [9] and in [18] was inactive. The result in [12], in assay [13] and in assay [14] was inactive. Besides, the IC50 result in assay [3] was “Non-toxic”; in assay [16] it was 18.1 µg/mL (≈ 100 µM); in assay [5] it was “Not Active”; in [6], “Not Active”; in assay [10], “Not Active”.

As to `C[C@@H]1[C@H](O)[C@@H](C)/C=C/C=C/C=C/C=C/C=C/C=C/C=C/[C@H](O[C@@H]2O[C@H](C)[C@@H](O)[C@H](N)[C@@H]2O)C[C@@H]2O[C@](O)(C[C@@H](O)C[C@@H](O)[C@H](O)CC[C@@H](O)C[C@@H](O)CC(=O)O[C@H]1C)C[C@H](O)[C@H]2C(=O)O` [AMPHOTERICIN B], the IC50 in assay [16] stood at 1.23 µg/mL (≈ 1.33 µM); in assay [19], 0.36 µg/mL (≈ 0.39 µM); in assay [8], 0.32 µg/mL (≈ 0.346 µM).

As to `C/C=C/C=C/C=C/c1c(O)cc(CC=C(C)C)c(O)c1C=O` [AUROGLAUCIN], the outcome in assay [1], in assay [17], in assay [2], in assay [7], in assay [9] and in assay [12] was inactive. Also, the outcome in [13] and in [14] was inactive. For the same compound, the IC50 entry in assay [3] is “Non-toxic”; in assay [19] it was 10.9 µg/mL (≈ 36.6 µM); in assay [8], 7.33 µg/mL (≈ 24.6 µM); in assay [10] (setting [22]), 7.5 µg/mL (≈ 25.1 µM).

Take `CCC/C=C/C=C/c1c(O)cc(CC=C(C)C)c(O)c1C=O` [DIHYDROAUROGLAUCIN]: the outcome in assay [1], in [17], in assay [2], in [4], in [7] and in assay [9] was inactive. Further, the outcome in [12], in assay [13] and in assay [14] was inactive. The IC50 result was “Non-toxic” in assay [3]; “Not Active” in assay [5]; “Not Active” in assay [6]; 2.39 µg/mL (≈ 7.96 µM) in assay [8]; 20 µg/mL (≈ 66.6 µM) in assay [10] (setting [22]).

For the compound `C=CC(C)(C)c1[nH]c2c(CC=C(C)C)cc(CC=C(C)C)cc2c1C[C@@H]1NC(=O)[C@H](C)NC1=O` [ECHINULIN], the result in assay [1], in assay [17], in [2], in [4], in assay [7] and in assay [9] was inactive. In addition, the result in assay [18], in assay [12], in assay [13] and in assay [14] was inactive. Also, the IC50 result in assay [3] is reported as “Non-toxic”; in assay [5] it was “Not Active”; in assay [6] it was “Not Active”; in assay [10] it was “Not Active”.

Take `CCCCCCCc1c(O)cc(CC=C(C)C)c(O)c1C=O` [FLAVOGLAUCIN]: the result in [1], in [2], in assay [4], in [7], in assay [9] and in assay [18] was inactive. Moreover, the result in assay [12] and in assay [14] was inactive. The IC50 was 14.3 µg/mL (≈ 47 µM) in assay [15]; “Non-toxic” in assay [3]; 3 µg/mL (≈ 9.85 µM) in assay [5] (setting [20]); 23 µg/mL (≈ 75.6 µM) in assay [10] (setting [22]); 10.4 µg/mL (≈ 34.2 µM) in assay [11].

In the case of `CCCCC/C=C/c1c(O)cc(CC=C(C)C)c(O)c1C=O` [TETRAHYDROAUROGLAUCIN], the outcome in assay [1], in [17], in assay [2], in assay [4], in assay [7] and in assay [9] was inactive. The outcome in assay [12] and in assay [14] was inactive. Moreover, the half-maximal inhibitory concentration (IC50) in assay [15] is 13.5 µg/mL (≈ 44.7 µM); in assay [3] it was “Non-toxic”; in [5] (setting [20]) it was 2.8 µg/mL (≈ 9.26 µM); in assay [6] (setting [21]) it was 2.3 µg/mL (≈ 7.61 µM); in assay [8] it was 6.15 µg/mL (≈ 20.3 µM); in assay [10] (setting [22]), 22 µg/mL (≈ 72.7 µM).

(Values after ChEMBL document CHEMBL3046871, “Antimicrobial and antiprotozoal activities of secondary metabolites from the fungus Eurotium repens” (Med Chem Res, 2012).)
